The target of assay [1] is T1, 4-hydroxy-tetrahydrodipicolinate synthase 1, chloroplastic (Arabidopsis thaliana, UniProt Q9LZX6).
T1 sequence (Q9LZX6 whole entry): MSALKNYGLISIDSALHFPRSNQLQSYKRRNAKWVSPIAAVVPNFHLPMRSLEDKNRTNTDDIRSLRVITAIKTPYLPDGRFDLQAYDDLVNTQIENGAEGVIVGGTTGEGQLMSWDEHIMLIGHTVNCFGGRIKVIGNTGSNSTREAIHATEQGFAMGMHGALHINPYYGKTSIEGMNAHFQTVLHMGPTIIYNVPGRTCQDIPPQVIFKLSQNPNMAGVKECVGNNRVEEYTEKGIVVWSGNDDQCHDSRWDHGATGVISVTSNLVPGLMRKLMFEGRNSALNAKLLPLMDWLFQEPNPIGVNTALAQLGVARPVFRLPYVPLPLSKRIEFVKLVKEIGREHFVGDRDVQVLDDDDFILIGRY
Description: Inhibition of Arabidopsis thaliana DHDPS1. An outline of the steps:
(§1)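 Coupled DHDPS–DHDPR assay with final 250 mM HEPES pH 8.0, 0.2 mM NADPH, 1 mM pyruvate, 0.125 mM ASA, 0.0009 mM E. coli DHDPR, 0.00008 mM DHDPS, 0.05% Tween 20 and varied inhibitor. Enzymes, pyruvate, buffer and NADPH were held at 30 °C for 12 min, then ASA was added. NADPH oxidation was followed at 340 nm and 30 °C. Initial rates came from the linear A340 slope, run in triplicate, and were used for IC50.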

Assay [2] in a line: Inhibition of Escherichia coli DHDPS using ASA as substrate assessed as NADPH oxidation to NADP+ preincubated with compound for 12 mins in the presence of NADPH followed by substrate addition by UV/Vis spectrophotometric analysis. In outline:
as §1

Assay [3] deals with T2, 4-hydroxy-tetrahydrodipicolinate synthase 2, chloroplastic (Arabidopsis thaliana, UniProt Q9FVC8).
T2 sequence (Q9FVC8 whole entry): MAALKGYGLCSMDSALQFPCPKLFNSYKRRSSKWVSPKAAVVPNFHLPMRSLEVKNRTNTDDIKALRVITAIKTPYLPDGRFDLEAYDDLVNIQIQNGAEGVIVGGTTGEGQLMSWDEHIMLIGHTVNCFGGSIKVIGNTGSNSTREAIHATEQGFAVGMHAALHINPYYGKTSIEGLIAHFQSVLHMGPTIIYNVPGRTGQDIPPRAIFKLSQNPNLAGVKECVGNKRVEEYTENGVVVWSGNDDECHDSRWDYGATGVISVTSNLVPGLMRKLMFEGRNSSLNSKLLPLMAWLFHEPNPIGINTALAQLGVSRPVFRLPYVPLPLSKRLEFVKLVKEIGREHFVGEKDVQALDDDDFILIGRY
Description: Inhibition of Arabidopsis thaliana DHDPS2. An outline of the steps: as §1

The structures appear in SMILES notation.

Take `COc1ccc(/C=C2\SC(=O)N(CC(=O)O)C2=O)cc1`: the IC50 in assay [1] was determined as 66.2 µM; in assay [2], 47 µM; in assay [3] it was 66 µM. With `CCOC(=O)C(Br)CCC(Br)C(=O)OCC` (stereo unspecified), the half-inhibitory concentration (IC50) in assay [2] turned out to be 77.4 µM. Take `COc1ccc(/C=C2\SC(=O)N(C(CCCC(C(=O)O)N3C(=O)S/C(=C\c4ccc(OC)cc4)C3=O)C(=O)O)C2=O)cc1` (stereo unspecified): the IC50 in assay [2] was found to be 40.6 µM. For `COc1ccc(/C=C2\SC(=O)N([C@H](CC[C@@H](C(=O)O)N3C(=O)S/C(=C\c4ccc(OC)cc4)C3=O)C(=O)O)C2=O)cc1`, in assay [2], the concentration for half-maximal inhibition (IC50) was 42 µM.

On to `COc1ccc(/C=C2\SC(=O)N([C@H](C[C@@H](C(=O)O)N3C(=O)S/C(=C\c4ccc(OC)cc4)C3=O)C(=O)O)C2=O)cc1`, for which the half-maximal inhibitory concentration (IC50) in assay [1] worked out at 35.6 µM; in assay [2], 9.95 µM; in assay [3], 33.9 µM.

For the molecule `COc1ccc(/C=C2\SC(=O)N([C@@H](CC[C@@H](C(=O)O)N3C(=O)S/C(=C\c4ccc(OC)cc4)C3=O)C(=O)O)C2=O)cc1` (racemic), in assay [2], the 50% inhibitory concentration (IC50) is 19.7 µM.

As to `COc1ccc(/C=C2\SC(=O)N([C@H](C[C@H](C(=O)O)N3C(=O)S/C(=C\c4ccc(OC)cc4)C3=O)C(=O)O)C2=O)cc1` (racemic), the IC50 in assay [2] stood at 30.4 µM.

Source of the values: ChEMBL document CHEMBL5356938, “Enhancing allosteric inhibition of dihydrodipicolinate synthase through the design and synthesis of novel dimeric compounds” (RSC Med Chem, 2023).
